# Results from ChEMBL document CHEMBL1933056, “Cytotoxic potential of novel 6,7-dimethoxyquinazolines” (Eur J Med Chem, 2012).
# Active and inactive are the calls of the source. No cut-off for these calls is given here.
# Key:
# [1] = test system: HEY; test: Cytotoxicity against human HEY cells at 10 uM after 72 hrs by MTT assay; assay type: functional
# Method in brief: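 Single-concentration MTT screen, continuous 72 h exposure at 10 µM (diluted from a 10 mM DMSO stock). MTT was added at 0.5 mg/mL final for 4 h at 37 °C, the formazan was dissolved in DMSO and absorbance read at 570 nm. Result given as % cells killed, (1 − A/C) × 100, done in triplicate. HEY cells were grown in RPMI 1640 with 10% FBS and 2 mM glutamine.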
# [2] = test system: HCT-116; test: Cytotoxicity against p53-deficient human HCT116 cells at 10 uM after 72 hrs by MTT assay; assay type: functional
# [3] = test system: HCT-116; test: Cytotoxicity against p53-positive human HCT116 cells at 10 uM after 72 hrs by MTT assay; assay type: functional
# [4] = test system: HCT-116; test: Induction of cell cycle arrest in p53-deficient human HCT116 cells assessed as accumulation at S phase at 1 uM after 24 hrs by flow cytometric analysis (reference value: 13.5%); assay type: functional
# [5] = test system: HCT-116; test: Induction of cell cycle arrest in p53-deficient human HCT116 cells assessed as accumulation at G2/M phase at 1 uM after 48 hrs by flow cytometric analysis (reference value: 24.5%); assay type: functional
# [6] = test system: HCT-116; test: Anticlonogenic activity against p53-positive human HCT116 cells assessed as inhibition of colony formation at 0.1 to 20 uM after 24 hrs by crystal violet staining-based microscopic analysis; assay type: functional, cell-based
# Method in brief: (§1)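 Cells plated at 100 cells/well and left to attach overnight. Serial compound dilutions were applied for 24 h, followed by a PBS wash and culture in drug-free medium for 8-10 days until colonies formed. Colonies were fixed in 1% glutaraldehyde for 30 min, stained with 2% crystal violet for 30 min, imaged and counted. Values are the mean of at least three independent experiments.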
# [7] = test system: HCT-116; test: Induction of cell cycle arrest in p53-deficient human HCT116 cells assessed as accumulation at S phase at 1 uM after 48 hrs by flow cytometric analysis (reference value: 13.5%); assay type: functional
# [8] = test system: HCT-116; test: Induction of cell cycle arrest in p53-deficient human HCT116 cells assessed as accumulation at G0/G1 phase at 1 uM after 24 hrs by flow cytometric analysis (reference value: 60%); assay type: functional
# [9] = test system: HCT-116; test: Growth inhibition of p53-positive human HCT116 cells at > 5 uM after 24 hrs by crystal violet staining-based microscopic analysis; assay type: functional, cell-based; method in brief: as §1
# [10] = test system: HCT-116; test: Induction of cell cycle arrest in p53-deficient human HCT116 cells assessed as accumulation at G0/G1 phase at 1 uM after 48 hrs by flow cytometric analysis (reference value: 60%); assay type: functional
# [11] = test system: HCT-116; test: Induction of cell cycle arrest in p53-deficient human HCT116 cells assessed as accumulation at G2/M phase at 1 uM after 24 hrs by flow cytometric analysis (reference value: 24.5%); assay type: functional
# [12] = test system: HCT-116; test: Anticlonogenic activity against p53-deficient human HCT116 cells assessed as inhibition of colony formation at 0.1 to 20 uM after 24 hrs by crystal violet staining-based microscopic analysis; assay type: functional, cell-based; method in brief: as §1
# [13] = test system: HCT-116; test: Growth inhibition of p53-deficient human HCT116 cells at > 5 uM after 24 hrs by crystal violet staining-based microscopic analysis; assay type: functional, cell-based; method in brief: as §1
# [14] = test system: HCT-116; test: Cytotoxicity against p53-deficient human HCT116 cells after 72 hrs by MTT assay; assay type: functional, cell-based; conditions: HCT-116, 72 h
# Method in brief: (§2)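 Cells seeded, allowed to attach, then exposed to the drug continuously for 72 h over multiple doses. MTT was added at 0.5 mg/mL final for 4 h at 37 °C, solubilized in DMSO and read at 570 nm. Inhibition = (1 − A/C) × 100. IC50 was taken from a plot of log concentration versus % inhibition, assays in triplicate, with SD from at least three independent experiments.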
# [15] = test system: HCT-116; test: Cytotoxicity against p53-positive human HCT116 cells after 72 hrs by MTT assay; assay type: functional, cell-based; conditions: HCT-116, 72 h; method in brief: as §2
# [16] = test system: HCT-116; test: Growth inhibition of p53-deficient human HCT116 cells at > 1 uM after 24 hrs by crystal violet staining-based microscopic analysis; assay type: functional, cell-based; method in brief: as §1
# [17] = test system: HCT-116; test: Growth inhibition of p53-positive human HCT116 cells at > 1 uM after 24 hrs by crystal violet staining-based microscopic analysis; assay type: functional, cell-based; method in brief: as §1
SMILES,Activity [1] [%],Activity [2] [%],Activity [3] [%],IC50 [14] [µM],IC50 [15] [µM],further results
CCCCn1c(-c2ccc(-c3nnn[nH]3)cc2)nc2cc(OC)c(OC)cc2c1=O,2,8,15,,,
COc1cccc(-c2nc(N=[N+]=[N-])c3cc(OC)c(OC)cc3n2)c1,13,24,25,,,
COc1cc2nc(CNc3ccc(NS(C)(=O)=O)cc3)[nH]c(=O)c2cc1OC,9,14,28,,,
COc1cc2nc(CNc3ccc(C(=O)O)cc3)[nH]c(=O)c2cc1OC,0.5,8,30,,,
COc1cc2nc(Nc3ccccc3-c3ccccc3NS(C)(=O)=O)nc(N)c2cc1OC,94,95,95,5,6,Activity [4]: 14%; Activity [5]: 34.5%; Activity [6]: Active; Activity [7]: 9%; Activity [8]: 61%; growth inhibition (GI) [9]: Active; Activity [10]: 54.5%; Activity [11]: 23%; Activity [12]: Active; growth inhibition (GI) [13]: Active
COc1cc2nc(CNc3cccc(NS(C)(=O)=O)c3)[nH]c(=O)c2cc1OC,23,31,34,,,
COc1cc2nc(Cc3cccc4ccccc34)[nH]c(=O)c2cc1OC,66,79,80,0.7,1.7,Activity [6]: Active; growth inhibition (GI) [16]: Active; growth inhibition (GI) [17]: Active; Activity [12]: Active
COc1cc2nc(Nc3ccc([N+](=O)[O-])cc3)nc(N)c2cc1OC,4,22,42,,,
COc1cc2nc(-c3cccc(C)c3)nc(N)c2cc1OC,6,27,20,,,
COc1ccc(-c2nc3cc(OC)c(OC)cc3c(=O)[nH]2)cc1,2,3,10,,,
CCCCn1c(-c2ccc(NC(C)=O)cc2)nc2cc(OC)c(OC)cc2c1=O,6,17,19,,,
COc1ccc(-c2nc(N)c3cc(OC)c(OC)cc3n2)cc1,17,42,21,,,
COc1ccc(-c2nc(N=[N+]=[N-])c3cc(OC)c(OC)cc3n2)cc1,42,48,58,7,10,
COc1cc2nc(-c3ccc(C)cc3)nc(N)c2cc1OC,2,16,5,,,
COc1cc2nc(-c3cccc(Cl)c3)[nH]c(=O)c2cc1OC,42,37,35,,,
CCCCn1c(-c2cccc(NS(C)(=O)=O)c2)nc2cc(OC)c(OC)cc2c1=O,9,27,26,,,
COc1cc2nc(-c3ccccc3Cl)nc(N=[N+]=[N-])c2cc1OC,43,63,50,> 10,8,
COc1cccc(-c2nc(N)c3cc(OC)c(OC)cc3n2)c1,7,20,19,,,
CCCCn1c(-c2ccc(NS(C)(=O)=O)cc2)nc2cc(OC)c(OC)cc2c1=O,0.5,4,6,,,
COc1cc2nc(-c3cccc(Cl)c3)nc(N=[N+]=[N-])c2cc1OC,35,45,56,10,10,
COc1cc2nc(-c3ccccc3Cl)nc(N)c2cc1OC,4,,18,,,
COc1cc2nc(-c3cccc(Cl)c3)nc(N)c2cc1OC,3,2,19,,,
COc1cc2nc(Cc3ccc(Cl)cc3)[nH]c(=O)c2cc1OC,49,57,63,> 10,9,
COc1cc2nc(Cc3ccccc3Cl)[nH]c(=O)c2cc1OC,35,50,59,> 10,9,
COc1cc2nc(-c3ccc(C)cc3)nc(N=[N+]=[N-])c2cc1OC,29,66,47,9,8,
CCCCn1c(-c2cccc(-c3nnn[nH]3)c2)nc2cc(OC)c(OC)cc2c1=O,4,3,13,,,
COc1ccc(NCc2nc3cc(OC)c(OC)cc3c(=O)[nH]2)cc1,19,22,38,,,
COc1cc2nc(-c3cccc(C)c3)nc(N=[N+]=[N-])c2cc1OC,42,71,55,> 10,9,
COc1cc2nc(-c3cccc(NC(C)=O)c3)[nH]c(=O)c2cc1OC,12,22,16,,,
